# Assay outcomes from PubChem BioAssay.
# Shown are actives, neighbours in structure and some others; about 2.6% of the full set was active somewhere.
# miR-122 sensor = inhibitors of miR-122 in Huh7 cells; Huh7 miR-122 Renilla luciferase sensor, 48 h; neutral wells = 0, positive control = 100; activation (reporter increase), % at 12.5 µM; 340,000 compounds, 0.3% hits; AID 602342;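 active = mean replicate activation score at least 90 and every replicate individually at or above 90; inconclusive = only one of the two criteria met; inactive = neither criterion met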;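 also: higher luciferase means less miR-122 activity so hits act as miR-122 inhibitors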
# rRNA inh HTS = inhibitors of bacterial rRNA selective over humanized ribosomes. E. coli WT GFP vs humanized-ribosome RFP mutants, fluorescence, 24 h; active compounds read low; DMSO median 0, no signal -100. GFP signal change (wild-type ribosome), % (test concentration not listed). 350,000 compounds, 1.6% hits;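 active = significant combined selectivity score with lowered wild-type GFP, culture density cut under 30%, mutant RFP and density less affected; inactive = any of these conditions unmet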
# Env fusion inh = blocks HIV Env-driven cell-cell fusion; 360,000 compounds, 1.1% hits; inhibition, % at 12.3 µM; HeLa-JRFL Env/CEM21 cell fusion, luciferase;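 active = mean replicate inhibition score of at least 50 and every replicate individually at or above 50; inconclusive = only one of the two criteria met; inactive = mean below 50 and not all replicates reaching 50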;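 also: 0% = plate neutral controls and 100% = maraviroc near 300 nM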
# Vif imaging = HIV Vif inhibition. HEK293T cells, Vif self-association by quenched fluorescence, imaging, 24 h. inhibition, % at 7.49 µM. 340,000 compounds, 0.35% hits. AID 602346; in the data active = inhibition above about 50%, passing the limit was not always enough; inconclusive = no clear call, values can overlap the other calls; inactive = below about 31%
# S100A4 MyoIIA = blocks human S100A4 binding to myosin IIA peptide; S100A4/TAMRA-MyoIIA peptide fluorescence polarization; inhibition, % at 10.7 µM; AID 652163; 360,000 compounds, 0.14% hits;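 active = mean inhibition of at least 70% across replicates, with every replicate also reaching that level; inconclusive = mean inhibition reaches 70% but some replicates fall short; inactive = mean inhibition below 70%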
# Target sequence (P26447 whole entry, looked up): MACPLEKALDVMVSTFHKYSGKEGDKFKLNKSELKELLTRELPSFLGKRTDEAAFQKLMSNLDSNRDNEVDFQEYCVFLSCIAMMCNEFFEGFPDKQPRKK
#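 Test system: S100A4 monomer protein; Medium: HEPES pH 7.2 with CaCl2, KCl, NaCl, DTT, Triton; Probe or stimulus: TAMRA-labelled myosin IIA heavy-chain peptide probe, 5 nM; Doses: one dose per compound; Times: polarization read 5 min after assay mix addition, stable 5–60 min; Benchmarks: neutral control DMSO, positive control TFP.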
# FN deposition inh = fibronectin deposition inhibition. AH1F fibroblasts, Alexa488-fibronectin deposition fluorescence, overnight. inhibition, % at 12.6 µM. 350,000 compounds, 0.086% hits;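 active = mean inhibition across replicates of 30% or more, regardless of how many single replicates reach that level; inconclusive = mean under 30% yet at least half of replicates reach 30%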;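 also: positive control wells lacked labelled fibronectin entirely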
#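 Test system: AH1F fibroblast monolayer depositing Alexa488-labelled fibronectin into matrix. Input: 10000 cells per well. Technique: fluorescence, ex 485 nm, em 525 nm. Buffer or medium: DMEM plus 2% serum, read in PBS. Timing: 1 h cell adhesion before compound, then overnight fibronectin incubation. Compound: single dose, pinned. Read-out basis: inhibition from reduced deposited-fibronectin fluorescence.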
# AID977621 = growth inhibition of wild-type GFP E. coli, dose response, H69 mutant RFP, cherry-pick; activity change, negative = inhibition at 50 µM; AID 977621; 1,900 tested, under 10 active; E. coli wild-type GFP strain growth, fluorescence, 24 h; shares compounds with rRNA inh HTS;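 active = Wild-type ribosome reporter drop at least double the humanized mutant ribosome reporter drop, growth loss under a set limit; inconclusive = no clear call, values can overlap the other calls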;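 also: wild-type GFP and H69 mutant RFP strains grown together 50/50 in each well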
# Numbers without * were called inactive; ? = inconclusive; . = no result shown; ! = not active in a repeat; [ ] = remark or other dose.
SMILES,miR-122 sensor,rRNA inh HTS,Env fusion inh,Vif imaging,S100A4 MyoIIA,FN deposition inh,others
CN1CCCN(c2ccc([N+](=O)[O-])nc2)CC1,0,10,0,52*,0,-1,
CCOC(=O)[C@]12Cc3ccccc3[C@H]1N(C)C(=O)c1cc(OC)ccc12,.,-20*,8,.,1,.,AID977621=-16
Cc1cc(OC(=O)N(C)C)nc(SCc2c(Cl)cccc2Cl)n1,.,-18*,9,5,1,-1,
CC[n+]1c(/C=C/N(C)c2ccccc2)sc2ccc(Cl)cc21,.,.,79*,-6,.,-12,
COc1ccccc1-n1c(Cc2ccccc2)nc2ccccc2c1=O,1,-22*,-1,13,-2,-13,
C[C@@H]1O[C@@H](O[C@H]2C[C@@H](O)[C@]3(CO)[C@H]4[C@H](O)C[C@]5(C)[C@@H](C6COC(=O)C6)CC[C@]5(O)[C@@H]4CC[C@]3(O)C2)[C@H](O)[C@H](O)[C@H]1O (some centres undefined),114*,.,-157,-10,-4,8,
Cc1c2cnn(CC(=O)N3CCC4(CC3)OCCO4)c(=O)c2c(C)n1Cc1cccc(Cl)c1,.,1,-1,8,16,4,
COc1ccc(OC(=O)N(C)C[C@@H]2OCc3ccccc3-c3c(n(C)c4ccccc34)C(=O)N([C@@H](C)CO)C[C@H]2C)cc1,.,2,.,.,33,1,
CCCCn1c(NS(=O)(=O)c2ccc(C)cc2)c(C(=O)OCC)c2nc3ccccc3nc21,-1,-22*,6,6,-1,12,AID977621=?
COC(=O)[C@@H]1[C@@H](CO)[C@@H]2Cn3c(ccc(-c4ccncc4)c3=O)[C@H]1N2S(=O)(=O)c1ccccc1C,1[16.7 µM],3,.,.,-9,.,
CC(C)CC#Cc1ccc([C@@H]2[C@@H](CO)N3CCCCN(C(=O)Cc4ccccn4)C[C@H]23)cc1,-15[16.7 µM],-50,.,.,.,.,
O=C(CNC(=O)OCc1ccccc1)NCC(=O)Nc1ccc(Br)cc1C(=O)c1ccccc1,-5,.,10,-4,.,9,
COC(=O)[C@H]1[C@H](CO)[C@H]2Cn3c(ccc(/C=C/c4ccccc4)c3=O)[C@@H]1N2CC1CCCC1,-6[16.7 µM],-21,.,.,1,.,
CCOc1ccc(NC(=O)C2C3c4ccccc4C(c4ccccc43)C2C(=O)O)cc1 (centres undefined),.,-34*,19,17,3,-7,
CCOC(=O)[C@]12Cc3ccccc3[C@H]1N(C(C)C)C(=O)c1cc(OC)ccc12,.,-43,19,.,-9,.,
CC1=C(N2CC2)C(=O)C(CO)=C(N2CC2)C1=O,-4,28,80*,-6,-1,-5,
COC(=O)[C@@H]1[C@@H](CO)[C@@H]2Cn3c(ccc(C4=CCCCC4)c3=O)[C@H]1N2CC1CCCC1,4[16.7 µM],-2,.,.,-3,.,
COc1ccc(-c2cc(=Nc3ccccc3)c3cc(C)ccc3o2)cc1,18,-11,-125,1,-1,-2,
C[C@]12CCC3C(CC[C@H]4C[C@@H](O)CC[C@]34C)[C@H]1CC[C@H]2O (some centres undefined),1,-20*,.,6,1,10,AID977621=-26
Cc1cccc(S(=O)(=O)N2[C@@H]3c4ccc(-c5ccncc5)c(=O)n4C[C@H]2[C@H](CO)[C@H]3C(=O)O)c1,0[16.7 µM],2,.,.,-38,.,
CN(Cc1cccc(-c2cccnc2)c1)C(=O)Oc1ccc([N+](=O)[O-])cc1,.,-29,134*,.,18,.,
COC(=O)[C@@H]1[C@@H](CO)[C@@H]2Cn3c(ccc(-c4ccccc4F)c3=O)[C@H]1N2C(=O)C1CC1,2[16.7 µM],3,.,.,-17,.,
Nc1ncnc2c1ccn2[C@@H]1O[C@H](CO)[C@@H](O)[C@H]1O,-25,.,.,-39,-5,.,
CC(C)(C)c1cc([N+](=O)[O-])cc(C(C)(C)C)c1O,.,-13,58*,.,0,5,
CCOC(=O)C1CCCN(c2ccc([N+](=O)[O-])c3nonc23)C1 (centres undefined),.,32,3,11,170*,-16,
SMILES,miR-122 sensor,rRNA inh HTS,Env fusion inh,Vif imaging,S100A4 MyoIIA,FN deposition inh,others
C=C1N2CCC(CC2)C1(O)c1ccc(C)cc1 (centres undefined),-6,.,-38,-2,.,-2,
CN1[C@@H]2CN(CC3CC3)C[C@H]1C2c1ccc(Br)cc1 (some centres undefined),.,-7,.,.,.,7,
Cc1ccc(C(=O)Nc2ccc(Cl)cc2C(=O)c2ccccc2)cc1,114*,.,-51,1,.,-2,
COc1cccc(OC)c1C1=NCC(=O)Nc2c1oc1ccc(Br)cc21,66,-28*,-178,23,-4,-3,
COc1ccc2[nH]c(C)c(CCNCc3cccnc3)c2c1,3,47,.,16,57,-17,
CC(=O)c1c(C)n(Cc2ccccc2)c2ccc(O)cc12,-18,-2,36,-12,25,3,
COc1cc(C(O)CNC(C)C)cc(F)c1OC (centres undefined),.,25,4,55*,-3,1,
O=C(Cn1ncc2c3ccccc3n(Cc3cccc(Cl)c3)c2c1=O)N1CCC2(CC1)OCCO2,.,-4,.,56*,-2,.,
CC(=O)OC1N=C(c2ccccc2Cl)c2cc(Br)ccc2NC1=O (centres undefined),.,-20*,-2,3,9,-1,AID977621=-14
CCOC(=O)c1c(C)n(Cc2ccccc2)c2ccc(O)cc12,.,-27*,7,-16,4,-1,AID977621=-16
